High-throughput results (PubChem BioAssay)
Jurkat NFkB inh = inhibitors of induced NF-kB luciferase reporter, primary screen, TCR NF-kB activation inhibitor project, cell-based, luminescence, uHTS; actives 0.53% (n = 330,000); inhibition, % at 4 µM; AID 435003, 2010; Jurkat, PMA/ionomycin-induced NF-kB luciferase reporter; in the data active means inhibition above about 50%
Hep lipid drop = inhibitors of hepatocyte lipid droplet formation, primary screen, imaging, high-throughput imaging, BODIPY stain. AML12 mouse hepatocytes, oleate lipid droplets. inhibition, % at 6.5 µM. AID 1656, 2009. actives 0.4% (n = 240,000);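 active means lipid droplet intensity inhibited by at least 50%, with more than 500 cells counted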
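Material – mouse AML12 hepatocyte cell line, fixed after treatment · Compound dosing – one dose, 6.5 µM compound · Times – compound with oleate, overnight · Measured by – Image-based BODIPY and DAPI two-channel analysis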
APP 5UTR inh = inhibitors of APP translation via 5'UTR reporter, primary screen, APP 5'UTR luciferase, SH-SY5Y cells | SH-SY5Y APP 5'UTR-luciferase reporter, luminescence | inhibition, % at 2 µM | actives 0.82% (n = 190,000) | AID 1285, 2008;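 active means inhibition above a set limit, derived from the sample mean plus 3 SD, cut at about 45% in these data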
H9c2 TAG inh = inhibitors of triacylglycerol accumulation, primary screen, cell-based, uHTS, fluorescence, H9c2 | H9c2 cells, Nile Red lipid (TAG) fluorescence; cells loaded with 200 µM oleic acid | inhibition, % at 12.5 µM | actives 0.66% (n = 230,000);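 active means pattern-corrected inhibition of lipid staining of at least 50% with the nuclear-stain viability signal not falling by more than 50%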;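 further: 0% = DMSO wells and 100% = triacsin C control wells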
697 NFkB inh = inhibitors of PMA/ionomycin-induced NF-kB reporter, 697 cells, primary screen, B-cell NF-kB inhibitor project, cell-based, luminescence, uHTS | inhibition, % at 4 µM | AID 435022, 2010 | actives 0.33% (n = 330,000) | 697 B-cell NF-kB luciferase reporter, 16 h; in the data active means inhibition above about 35%
aSyn 5UTR inh = MLPCN primary screen, SNCA 5' untranslated region. actives 0.82% (n = 300,000). alpha-synuclein 5'UTR reporter, inhibitor activity. inhibition, % (tested at 7.5 µM); in the data active means inhibition above about 60%;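 further: H4 neuroglioblastoma cells stably carrying SNCA 5'UTR luciferase fusion; 0% = DMSO wells and 100% = positive control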
Lipid drop inh = hepatocyte lipid droplet accumulation inhibitors, confirmation, imaging, AML12 mouse hepatocytes, single concentration, high-content | shares compounds with Hep lipid drop | BODIPY lipid droplet imaging; droplets induced with 100 µM oleic acid | inhibition, % at 5.2 µM | actives 65% (n = 870);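 active means inhibition of lipid droplet metric at least 50%, with more than 300 cells in each of four replicates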;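 further: plate controls were DMSO with oleic acid for no effect and 5 µM Triacsin-C for full effect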
AML12 cytotox = AML12 hepatocyte cytotoxicity, counter-screen for hepatic lipid droplet formation project, imaging, DAPI nuclear morphology imaging. actives 3% (n = 870). z-score at 5 µM. AID 463200, 2010. shares compounds with Hep lipid drop. AML12 mouse hepatocytes; stronger effect = higher value; cells fed 100 µM oleate overnight; in the data active means z-score above about 6.3;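 further: compound exposure lasted overnight at 37 °C before fixation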
AML12 tox ATP = AML12 hepatocyte cytotoxicity, confirmation, cytotoxicity control for hepatic lipid droplet formation project, cell-based, single concentration; shares compounds with Hep lipid drop; cytotoxicity, % at 50 µM; 530 tested, under 10 active; AML12 mouse hepatocyte viability, ATP luminescence; cells loaded with 100 µM oleic acid; AID 463219, 2010;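 active means cytotoxicity above 50% in each of four replicates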;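 further: compound exposure lasted overnight at 37 °C before the ATP read; 0% = DMSO-treated cells and 100% = wells with no cells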
* marks the source's active call; other numbers are inactive results; . = no result shown; ! = a repeat was not active. Rows were chosen to be rich in hits. Some 1.9% of all compounds tested hit in one or more screens of this group.

SMILES | Jurkat NFkB inh | Hep lipid drop | APP 5UTR inh | H9c2 TAG inh | 697 NFkB inh | aSyn 5UTR inh | Lipid drop inh | AML12 cytotox | AML12 tox ATP
O=C(Nc1nc(-c2ccc(-c3ccccc3)cc2)cs1)C1CCCO1 (stereo unspecified) | -9 | 61* | -13 | 35 | -38 | -65 | 102* | 0.32 | 9
O=C(CN1C2CCCC1CC(NC(=O)c1ccccc1)C2)Nc1ccccc1 (stereo unspecified) | 5 | 2 | . | . | 8 | -11 | . | . | .
COc1cccc(Nc2nc(C(N)Cc3ccccc3)cs2)n1 (stereo unspecified) | . | . | . | 20 | . | . | . | . | .
Cc1oc2c(cc(NS(=O)(=O)c3cccs3)c3ccccc32)c1C(=O)OC(C)C | 3 | 68* | -40 | -9 | -4 | 6 | 89* | 0.021 | 5
COc1ccc(S(=O)(=O)N(CC(=O)N2CCCCCC2)c2ccccc2OC)cc1 | 9 | 58* | . | . | 1 | 4 | -12 | -1.3 | .
COc1ccc(C(=O)/C=C/C(=O)N(CC(=O)NC2CCCCC2)Cc2ccccc2)c(O)c1 | . | -38 | 73* | 25 | . | 67* | . | . | .
CCc1cc2c(=O)c(-c3nc4ccccc4n3C)c(C)oc2c(CN2CCOCC2)c1O | -10 | 50* | 13 | . | 8 | -4 | 88* | -0.82 | 3
O=C(c1ccc(Cl)cc1)C1CCN(C(=O)NC2CCCCC2)CC1 | -2 | 70* | -11 | . | -12 | 28 | 85* | -0.19 | 10
CCn1c(CNC(=O)c2ccco2)nnc1SCC(=O)Nc1cc(F)ccc1C | 6 | -3 | . | . | 13 | 9 | . | . | .
COc1cccc(C(=O)NC2CCCc3c2cnn3-c2cc(C)cc(C)c2)c1 (stereo unspecified) | 1 | 74* | . | 31 | 17 | 12 | 108* | -0.27 | 10
Cc1ccc(-n2c(SCC(=O)NC3CCS(=O)(=O)C3)nc3ccccc3c2=O)c(C)c1 (stereo unspecified) | . | . | . | -2 | . | . | . | . | .
COc1ccc(CCNC(=O)CCOc2cc(C)ccc2C)cc1OC | 10 | 68* | . | 34 | -10 | 22 | 91* | -0.092 | 12
Cc1ccc(C2(c3ccccc3)NC(=O)N(CC(=O)NC3CCCCC3)C2=O)cc1C (stereo unspecified) | 14 | . | . | 11 | 20 | . | . | . | .
CCCCn1c(O)c(/C=C/C=C/C=Nc2ccccc2)sc1=S | -11 | 61* | -10 | 4 | -12 | -43 | 34 | 0.24 | .
Cc1cc(-c2ccccc2)nc(SCc2ccc(C(=O)O)cc2)n1 | 1 | 15 | . | . | -22 | 3 | . | . | .
O=C(Nc1nc(-c2cccs2)c(-c2cccs2)s1)C1CCCC1 | . | 54* | 5 | . | . | 23 | 94* | -0.48 | .
COc1cccc(OCc2cc(C(=O)N3CCN(C)C(c4ccccc4)C3)no2)c1 (stereo unspecified) | -32 | 8 | . | . | -54 | -59 | . | . | .
COCCOC(=O)c1[nH]c2c(c1C)C(=O)CC(c1ccc(OC)c(OC)c1)C2 (stereo unspecified) | 11 | 9 | . | . | 3 | -2 | . | . | .
Cc1ccc2nc(Cl)cc(=O)n2c1 | . | . | . | -4 | . | . | . | . | .
OC1OC[C@@H](O)[C@H](O)[C@H]1O (stereo partly specified) | -2 | . | . | . | 4 | 6 | . | . | .
CCCCNC(=O)NCc1cnn(C)c1C | 5 | 1 | 2 | . | 15 | -11 | . | . | .
Cc1ccc(-n2nc3c(=O)n(CC(=O)NCCCc4ccccc4)nc(C)c3c2C)cc1 | 42 | 65* | . | . | 4 | 39 | 81* | -0.42 | 27
Cc1nn2c(nc(N3CCOCC3)c3ccccc32)c1C=C(C#N)C#N | -9 | 2 | -16 | . | -5 | 18 | . | . | .
O=c1[nH]c(Sc2ccc([N+](=O)[O-])cc2[N+](=O)[O-])nc2ccccc12 | -8 | . | . | 10 | -11 | -31 | . | . | .
O=C(Cc1cccc(NC(=O)C2CCCN(C(=O)c3ccccc3)C2)c1)Nc1ccc(C(=O)N2CCOCC2)cc1 (stereo unspecified) | . | . | . | 48 | . | . | . | . | .
SMILES | Jurkat NFkB inh | Hep lipid drop | APP 5UTR inh | H9c2 TAG inh | 697 NFkB inh | aSyn 5UTR inh | Lipid drop inh | AML12 cytotox | AML12 tox ATP
CCN(Cc1ccccc1)C(=O)C1CCN(C(=O)Nc2ccccc2)CC1 | 9 | 77* | . | 37 | 7 | 13 | 104* | -1.7 | 8
CC(C)(C)C(=O)Cn1c(=O)n(CC2CCCO2)c(=O)c2ccccc21 (stereo unspecified) | 10 | 55* | -9 | . | -6 | -24 | 9 | -0.42 | .
CCOc1ccc(CCNC(=O)COc2cc(=O)n(C)c3ccccc23)cc1OCC | -10 | 100* | -17 | . | 13 | 19 | 101* | -0.38 | 8
CCN1CCN(c2cc(C)c3cc(NC(=O)CCC(=O)Nc4ccc(OC)cc4OC)ccc3n2)CC1 | -14 | 89* | . | . | -14 | -20 | 94* | 0.97 | 16
CC(=O)NC(c1ccccc1)c1nc(-c2cncnc2)cs1 (stereo unspecified) | . | . | . | 2 | . | . | . | . | .
CCc1ccc(NC(=S)NNC(=O)c2ccccc2OC(F)F)cc1 | 23 | 2 | 6 | . | -15 | -45 | . | . | .
CCCCOC(=O)NC1CCc2cc(OC)c(OC)c(OC)c2-c2ccc(SC)c(=O)cc21 (stereo unspecified) | . | . | . | 39 | . | . | . | . | .
Cc1cc(C)n(-c2cc(C(C)(C)C)nc3c(-c4ccc(Cl)cc4)cnn23)n1 | -62 | . | -23 | . | -54 | -44 | . | . | .
Cc1ccc(C(C(=O)NC(C)(C)C)N(Cc2ccco2)C(=O)CCC(=O)Nc2ccccn2)cc1 (stereo unspecified) | 8 | 50* | . | . | 9 | 5 | 44 | 0.56 | .
COc1ccc(CCNC(=O)CCC2COc3ccccc3O2)cc1OC (stereo unspecified) | 20 | . | 0 | . | 22 | 23 | . | . | .
COc1ccc(C(C(=O)NC(C)(C)C)N(CCC(C)C)C(=O)CCC(=O)Nc2cc(C)on2)cc1 (stereo unspecified) | 10 | 114* | . | . | 13 | 20 | 108* | -0.014 | 10
O=C(O)CCCC(=O)Nc1ccc(Br)cc1C(=O)O | 6 | 52* | 1 | 3 | 28 | -8 | 7 | 0.074 | .
